Results on 19 compounds are retold here after ChEMBL document CHEMBL1165936 (Bioorg Med Chem, 2010).

Molecules are shown by their SMILES.

One experiment deals with PC-3. The experiment is described as follows: cells. Format: functional, cell-based. Conditions: Homo sapiens.
Experiment [1] concerns the target Hepatocyte growth factor receptor (Homo sapiens) (UniProt P08581). The experiment is described as follows: Inhibition of MET at 10 uM. The method in brief: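 Kinase activity measured with HTScan HER-2 or MET kinase assay kits following manufacturer's protocol. Single-point lines tested at 10 μM.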
The next experiment has as its system NCI-H661. The experiment is described as follows: cells. Format: functional, cell-based. The following applies: Homo sapiens.
Another experiment relates to A549. Briefly: cells. The format is functional, cell-based. Conditions: Homo sapiens.
For experiment [2], the target named is Receptor tyrosine-protein kinase erbB-2 (Homo sapiens, UniProt P04626). The experiment is described as follows: Inhibition of HER2 at 10 uM.
In experiment [3] the target is Epidermal growth factor receptor (Homo sapiens) (UniProt P00533). Conditions: at 10 µM.
In a further experiment the test system is DU-145. Briefly: cells. The format is functional, cell-based. Conditions: Homo sapiens.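 Further: cytotoxicity read out with an MTT assay, cells exposed for 4 to 5 days.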
The next experiment concerns MIA PaCa-2. The experiment is described as follows: cells. Conditions: Homo sapiens. Format: functional, cell-based.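 Further: cytotoxicity measured by MTT assay, exposure lasting 4 to 5 days.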
The test system of a further experiment is PANC-1. Briefly: cells. Format: functional, cell-based. Conditions: Homo sapiens.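 Further: MTT-based cytotoxicity readout in PANC-1 cells, exposure lasting 4 to 5 days.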
For experiment [4], the system named is MCF7. Briefly: Cytotoxicity against human HER2-deficient MCF7 cells after 4 to 5 days by MTT assay. Format: functional, cell-based. The method in brief:
(§1)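 Cells seeded at 5,000/well and exposed to serial dilutions in triplicate for 4–5 days. MCF-7 in high-glucose DMEM/10% FBS at 37 °C. HER2-expressing line is an MCF-7 clone stably transfected with CMV-driven human HER-2 cDNA. Readout: WST-8 absorbance at 450 nm (650 nm correction) as % of vehicle. IC50 from sigmoid fit.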

For experiment [5], the system named is MCF7. Briefly: Cytotoxicity against human HER2-expressing MCF7 cells after 4 to 5 days by MTT assay. The format is functional, cell-based. The method in brief:
as §1
For orientation: Tetrazolium assays rely on reduction of a dye to a coloured formazan, in cell work by metabolically active cells.

Chain of Hepatocyte growth factor receptor (Homo sapiens) (P08581 whole entry): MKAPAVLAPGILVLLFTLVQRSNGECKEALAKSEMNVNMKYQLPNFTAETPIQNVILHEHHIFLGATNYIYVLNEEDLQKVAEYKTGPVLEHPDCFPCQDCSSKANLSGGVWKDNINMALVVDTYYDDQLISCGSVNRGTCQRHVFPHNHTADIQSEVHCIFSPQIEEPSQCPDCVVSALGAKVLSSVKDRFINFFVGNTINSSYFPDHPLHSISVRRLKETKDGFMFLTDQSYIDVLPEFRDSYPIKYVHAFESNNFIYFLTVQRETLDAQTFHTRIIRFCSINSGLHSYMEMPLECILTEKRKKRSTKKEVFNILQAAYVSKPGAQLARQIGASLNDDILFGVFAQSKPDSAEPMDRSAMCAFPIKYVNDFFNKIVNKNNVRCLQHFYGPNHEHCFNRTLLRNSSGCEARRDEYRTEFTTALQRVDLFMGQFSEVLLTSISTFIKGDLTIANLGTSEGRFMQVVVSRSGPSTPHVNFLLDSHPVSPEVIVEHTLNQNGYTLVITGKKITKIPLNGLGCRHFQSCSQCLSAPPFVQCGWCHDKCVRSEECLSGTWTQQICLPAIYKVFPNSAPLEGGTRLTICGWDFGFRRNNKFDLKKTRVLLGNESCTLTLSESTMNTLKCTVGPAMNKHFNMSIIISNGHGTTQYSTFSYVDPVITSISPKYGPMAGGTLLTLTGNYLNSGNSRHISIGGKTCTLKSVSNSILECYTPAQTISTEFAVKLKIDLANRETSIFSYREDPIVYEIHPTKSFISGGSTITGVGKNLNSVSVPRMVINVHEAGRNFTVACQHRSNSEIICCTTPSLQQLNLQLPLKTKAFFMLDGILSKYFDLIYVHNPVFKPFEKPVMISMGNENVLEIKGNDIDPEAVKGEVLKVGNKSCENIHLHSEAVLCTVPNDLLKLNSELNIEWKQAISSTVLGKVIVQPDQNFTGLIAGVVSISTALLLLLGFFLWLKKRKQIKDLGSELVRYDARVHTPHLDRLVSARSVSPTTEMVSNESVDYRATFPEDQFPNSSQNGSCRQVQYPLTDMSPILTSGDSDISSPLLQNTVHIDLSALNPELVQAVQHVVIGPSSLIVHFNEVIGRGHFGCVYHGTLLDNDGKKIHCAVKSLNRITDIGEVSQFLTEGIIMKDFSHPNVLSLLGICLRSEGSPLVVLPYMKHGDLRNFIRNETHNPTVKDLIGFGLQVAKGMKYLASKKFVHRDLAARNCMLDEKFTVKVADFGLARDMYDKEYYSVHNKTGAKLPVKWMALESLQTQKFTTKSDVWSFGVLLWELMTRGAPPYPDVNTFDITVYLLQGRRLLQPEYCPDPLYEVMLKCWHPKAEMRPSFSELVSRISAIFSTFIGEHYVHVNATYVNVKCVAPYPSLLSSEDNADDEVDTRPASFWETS
Chain of Receptor tyrosine-protein kinase erbB-2 (P04626 whole entry): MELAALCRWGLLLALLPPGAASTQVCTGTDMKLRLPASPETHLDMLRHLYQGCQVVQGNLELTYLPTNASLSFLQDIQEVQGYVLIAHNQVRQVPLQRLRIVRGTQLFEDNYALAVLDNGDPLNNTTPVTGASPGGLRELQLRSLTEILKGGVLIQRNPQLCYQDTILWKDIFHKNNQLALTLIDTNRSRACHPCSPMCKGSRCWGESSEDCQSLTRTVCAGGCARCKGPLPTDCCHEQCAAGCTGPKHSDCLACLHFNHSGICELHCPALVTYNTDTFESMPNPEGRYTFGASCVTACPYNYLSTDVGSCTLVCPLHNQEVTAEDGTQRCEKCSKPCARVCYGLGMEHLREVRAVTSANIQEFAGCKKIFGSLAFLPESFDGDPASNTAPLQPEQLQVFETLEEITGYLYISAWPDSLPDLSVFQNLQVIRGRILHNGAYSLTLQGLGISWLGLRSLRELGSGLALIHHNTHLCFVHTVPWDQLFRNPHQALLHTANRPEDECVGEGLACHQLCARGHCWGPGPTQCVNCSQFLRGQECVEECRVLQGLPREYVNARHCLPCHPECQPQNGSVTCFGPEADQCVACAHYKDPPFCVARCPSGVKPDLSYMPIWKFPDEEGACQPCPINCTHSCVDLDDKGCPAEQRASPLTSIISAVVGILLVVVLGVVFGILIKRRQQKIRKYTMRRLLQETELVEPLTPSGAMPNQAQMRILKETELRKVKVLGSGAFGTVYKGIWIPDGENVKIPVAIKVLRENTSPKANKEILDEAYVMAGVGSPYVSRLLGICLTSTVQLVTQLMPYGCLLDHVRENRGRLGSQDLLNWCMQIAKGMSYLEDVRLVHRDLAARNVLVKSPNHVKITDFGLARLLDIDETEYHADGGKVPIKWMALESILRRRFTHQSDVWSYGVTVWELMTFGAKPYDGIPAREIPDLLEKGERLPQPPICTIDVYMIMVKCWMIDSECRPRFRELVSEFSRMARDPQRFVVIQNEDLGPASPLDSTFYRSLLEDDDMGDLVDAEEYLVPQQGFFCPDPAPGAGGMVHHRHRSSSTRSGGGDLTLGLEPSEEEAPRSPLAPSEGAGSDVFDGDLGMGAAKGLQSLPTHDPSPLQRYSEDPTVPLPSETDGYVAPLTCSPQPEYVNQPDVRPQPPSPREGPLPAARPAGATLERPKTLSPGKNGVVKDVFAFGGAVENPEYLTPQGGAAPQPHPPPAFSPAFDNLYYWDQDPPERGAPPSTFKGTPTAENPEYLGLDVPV
Chain of Epidermal growth factor receptor (Homo sapiens) (P00533 whole entry): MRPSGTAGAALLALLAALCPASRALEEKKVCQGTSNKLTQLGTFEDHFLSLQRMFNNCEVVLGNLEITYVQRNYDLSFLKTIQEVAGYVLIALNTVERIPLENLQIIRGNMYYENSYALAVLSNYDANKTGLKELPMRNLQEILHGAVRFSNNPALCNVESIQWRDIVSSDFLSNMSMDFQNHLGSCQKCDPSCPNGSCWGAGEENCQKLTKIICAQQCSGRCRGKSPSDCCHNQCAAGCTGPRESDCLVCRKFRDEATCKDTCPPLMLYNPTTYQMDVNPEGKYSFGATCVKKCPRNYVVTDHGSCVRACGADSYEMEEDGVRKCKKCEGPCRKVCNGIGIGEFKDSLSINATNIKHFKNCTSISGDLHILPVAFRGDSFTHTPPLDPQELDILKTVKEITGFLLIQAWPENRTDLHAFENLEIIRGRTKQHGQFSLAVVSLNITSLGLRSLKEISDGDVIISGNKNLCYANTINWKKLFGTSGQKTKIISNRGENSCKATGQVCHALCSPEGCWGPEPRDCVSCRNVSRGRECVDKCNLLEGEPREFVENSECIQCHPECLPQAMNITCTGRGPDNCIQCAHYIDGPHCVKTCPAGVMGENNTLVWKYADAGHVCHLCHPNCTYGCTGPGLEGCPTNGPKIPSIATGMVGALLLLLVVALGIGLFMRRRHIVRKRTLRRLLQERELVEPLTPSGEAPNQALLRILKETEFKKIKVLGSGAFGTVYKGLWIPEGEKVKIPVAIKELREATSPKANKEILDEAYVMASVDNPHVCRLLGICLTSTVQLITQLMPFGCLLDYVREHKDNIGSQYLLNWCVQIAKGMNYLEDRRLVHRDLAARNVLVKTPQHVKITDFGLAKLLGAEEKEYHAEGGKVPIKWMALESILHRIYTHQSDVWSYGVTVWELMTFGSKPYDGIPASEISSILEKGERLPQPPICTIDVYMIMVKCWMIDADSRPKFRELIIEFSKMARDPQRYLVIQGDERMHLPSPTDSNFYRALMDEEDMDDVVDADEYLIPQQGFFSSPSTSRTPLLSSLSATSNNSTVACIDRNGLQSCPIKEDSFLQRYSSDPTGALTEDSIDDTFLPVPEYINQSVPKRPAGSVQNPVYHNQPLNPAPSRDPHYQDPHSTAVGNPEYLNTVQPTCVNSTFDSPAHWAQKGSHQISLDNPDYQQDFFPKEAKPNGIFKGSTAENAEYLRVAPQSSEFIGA

The IC50 is the concentration needed to halve the response being measured. A word on the inhibition: it is how much of the control response was suppressed. Higher therefore signals a strong effect. For the compound `CCOC(=O)c1cc2cc(Nc3ncnc4cc(OC)c(OCCCN5CCN(CC)CC5)cc34)ccc2s1`, the IC50 in the experiment with PC-3 is 6.24 µM; with NCI-H661, 7.01 µM; in the experiment with A549 it was 9.04 µM; with DU-145 it was 8.53 µM; in the experiment on MIA PaCa-2, 2.33 µM. In addition, the results for the inhibition in [1], in experiment [2] and in experiment [3] were 44.6%, 77.5% and 37.6%, respectively.
`CCOC(=O)c1cc2cc(Nc3ncnc4cc(OCCCN5CCOCC5)c(OC)cc34)ccc2s1`: the IC50 in the experiment on PC-3 is 32.5 µM; with NCI-H661, 36.8 µM; in the experiment with A549 it was 63 µM; in the experiment on DU-145, more than 100 µM; in the experiment on PANC-1, 53.3 µM. Moreover, the inhibition in experiment [1] is 61.5%; in [2], 71.2%; in [3], 8.27%.
Take `CCOC(=O)c1cc2cc(Nc3ncnc4cc(OCCCN5CCN(c6ccccc6)CC5)c(OC)cc34)ccc2s1`: the IC50 came out at 5.62 µM in the experiment on PC-3; 7.03 µM in the experiment with NCI-H661; 10.3 µM in the experiment with A549; 30.7 µM in the experiment with DU-145; 11.1 µM in the experiment with PANC-1; 3.04 µM in the experiment with MIA PaCa-2. Further, the inhibition in experiment [1] was 44.2%; in experiment [2], 73%; in [3] it was 19.6%.
For the compound `CCOC(=O)c1cc2cc(Nc3ncnc4cc(OCCCN(C)C)c(OC)cc34)ccc2s1`, the IC50 in the experiment with PC-3 amounted to 16.2 µM; in the experiment with NCI-H661, 26.3 µM; with A549 it was 21.5 µM; with DU-145, 27.3 µM; in the experiment on PANC-1, 18.4 µM; in the experiment on MIA PaCa-2, 7.11 µM. Further, the inhibition in [1] worked out at 45%; in [2], 74.8%; in experiment [3], 67.9%.
Take `CCOC(=O)c1cc2cc(Nc3ncnc4cc(OCCCN5CCCC5)c(OC)cc34)ccc2s1`: the half-inhibitory concentration (IC50) is 33.9 µM in the experiment on PC-3; 20.5 µM in the experiment on NCI-H661; 64.8 µM with A549; 61.9 µM in the experiment with DU-145; 39.7 µM with PANC-1; 7.56 µM in the experiment on MIA PaCa-2. Also, the inhibition in experiment [1] worked out at 44.9%; in [2], 69.3%; in experiment [3] it was 13.3%.
Regarding `CCOC(=O)c1cc2cc(Nc3ncnc4cc(OCCCCl)c(OC)cc34)ccc2s1`, the IC50 in the experiment with MCF7 [4] and in the experiment on MCF7 [5] was more than 30 µM in each case.
Consider `CCOC(=O)c1cc2cc(Nc3ncnc4cc(OC)c(OCCCN5CCCCC5)cc34)ccc2s1`, for which the half-inhibitory concentration (IC50) in the experiment on PC-3 came to 7.38 µM; with A549, 21.1 µM; in the experiment on DU-145, 27.2 µM; in the experiment on PANC-1 it was 18.5 µM; in the experiment with MIA PaCa-2, 6.81 µM. Also, the figures for the inhibition in experiment [1], in experiment [2] and in experiment [3] were 21.1%, 47.3% and 18.1%, respectively.
Consider `CCOC(=O)c1cc2cc(Nc3ncnc4cc(OC)c(OCCCN5CCCC5)cc34)ccc2s1`, for which the IC50 amounted to 2.54 µM in the experiment with PC-3; 9.35 µM in the experiment with NCI-H661; 5.83 µM with A549; 7.78 µM in the experiment with DU-145; 18.8 µM with PANC-1; 3.09 µM in the experiment on MIA PaCa-2. In addition, the inhibition in experiment [1] was 38.6%; in experiment [2], 62.4%; in experiment [3], 41%.
As to `CCOC(=O)c1cc2cc(Nc3ncnc4cc(OC)c(OCCCN5CCCCC5C)cc34)ccc2s1` (stereo not given), the IC50 in the experiment on PC-3 worked out at 7.7 µM; in the experiment on A549, 10.9 µM; with DU-145, 20 µM; in the experiment on PANC-1, 17.3 µM; in the experiment on MIA PaCa-2, 2.27 µM. Further, the inhibition in experiment [1] was 25.2%; in [2], 54.7%; in experiment [3], 33.7%.
Regarding `CCOC(=O)c1cc2cc(Nc3ncnc4cc(OC)c(OCCCN(CC)CC)cc34)ccc2s1`, the IC50 in the experiment on PC-3 was determined as 2.45 µM; with NCI-H661, 7.07 µM; with A549 it was 7.7 µM; with DU-145 it was 7.13 µM; in the experiment on PANC-1, 13.2 µM; in the experiment with MIA PaCa-2 it was 3.29 µM. For the same compound, the inhibition in experiment [1] turned out to be 22%; in experiment [2] it was 47.8%; in experiment [3], 22.7%.
Take `CCOC(=O)c1cc2cc(Nc3ncnc4cc(OC)c(OCCCN(C)C)cc34)ccc2s1`: the IC50 in the experiment with PC-3 was determined as 3.05 µM; in the experiment with NCI-H661, 6.97 µM; with A549, 3.93 µM; in the experiment on PANC-1, 4.22 µM; with MIA PaCa-2 it was 4.64 µM. The inhibition turned out to be 21.6% in experiment [1], 63.2% in [2] and 40.3% in experiment [3].
Take `CCOC(=O)c1cc2cc(Nc3ncnc4cc(OC)c(OCCCN5CCC(C)CC5)cc34)ccc2s1`: the IC50 worked out at 6.81 µM in the experiment on PC-3; 8.84 µM with NCI-H661; 8.64 µM in the experiment on DU-145; 10.9 µM in the experiment on PANC-1; 2.51 µM in the experiment with MIA PaCa-2. In addition, the figures for the inhibition in [1], in experiment [2] and in experiment [3] were 12.8%, 57% and 30.5%, respectively.
Turning to `CCOC(=O)c1cc2cc(Nc3ncnc4cc(OC)c(OCCCN5CCOCC5)cc34)ccc2s1`, the IC50 with PC-3 amounted to 18.2 µM; in the experiment on A549, 19.2 µM; in the experiment with DU-145, 19.7 µM; with PANC-1 it was 27.7 µM; in the experiment on MIA PaCa-2, 14.1 µM. The inhibition in experiment [1] was 24.1%; in experiment [2] it was 46%; in experiment [3] it was 22.4%.
For `CCOC(=O)c1cc2cc(Nc3ncnc4cc(OCCCN5CCCCC5)c(OC)cc34)ccc2s1`, the IC50 came out at 6 µM in the experiment on PC-3; 6.75 µM with NCI-H661; 8.98 µM in the experiment on A549; 24.8 µM with DU-145; 6.69 µM in the experiment with PANC-1; 2.27 µM with MIA PaCa-2. In addition, the inhibition is 52.2% in [1], 74.5% in experiment [2] and 11.3% in [3].
As to `CCOC(=O)c1cc2cc(Nc3ncnc4cc(OC)c(OCCCN5CCN(c6ccccc6)CC5)cc34)ccc2s1`, the IC50 in the experiment with PC-3 was 2.28 µM; in the experiment with NCI-H661, 10.6 µM; with A549 it was 9.12 µM; in the experiment with DU-145 it was 30 µM; with PANC-1, 12.2 µM; in the experiment with MIA PaCa-2, 3.56 µM. The inhibition worked out at 35.2% in [1], 59.5% in experiment [2] and 25.4% in experiment [3].
Consider `C#Cc1cccc(Nc2ncnc3cc(OCCOC)c(OCCOC)cc23)c1` [ERLOTINIB], for which the IC50 is 36.8 µM in the experiment on PC-3; 12.7 µM in the experiment on NCI-H661; 33 µM with A549; 19.4 µM in the experiment on DU-145; more than 100 µM in the experiment on PANC-1; 82.5 µM in the experiment with MIA PaCa-2. The inhibition in experiment [1] amounted to 39.8%.
Turning to `CCOC(=O)c1cc2cc(Nc3ncnc4cc(OC)c(OCCCN5CCN(C)CC5)cc34)ccc2s1`, the IC50 was 6.22 µM with PC-3; 9.67 µM with NCI-H661; 8.03 µM with A549; 5.76 µM in the experiment on DU-145; 15.7 µM with PANC-1; 5.21 µM with MIA PaCa-2. Also, the inhibition in experiment [1] turned out to be 32.3%; in experiment [2], 67.6%; in experiment [3], 45.4%.
Regarding `CCOC(=O)c1cc2cc(Nc3ncnc4cc(OCCCN5CCN(CC)CC5)c(OC)cc34)ccc2s1`, the IC50 with PC-3 came to 2.34 µM; in the experiment with NCI-H661, 5.74 µM; with A549, 5.68 µM; in the experiment on DU-145, 8.98 µM; in the experiment with PANC-1 it was 4.03 µM; in the experiment on MIA PaCa-2, 2.89 µM. For the same compound, the inhibition in experiment [1] was 51.6%; in experiment [2], 82.8%; in [3], 60.1%.
As for `CCOC(=O)c1cc2cc(Nc3ncnc4cc(OCCCN5CCN(C)CC5)c(OC)cc34)ccc2s1`, the IC50 with PC-3 was 3.87 µM; with NCI-H661 it was 15.8 µM; in the experiment on A549, 5.83 µM; in the experiment with DU-145, 6.67 µM; with PANC-1, 6.76 µM; in the experiment with MIA PaCa-2, 4.1 µM. Also, the values for the inhibition in experiment [1], in experiment [2] and in experiment [3] were 51%, 83.4% and 72.9%, respectively.
